# How the values were obtained:
# HCT-116 = experiment: Antiproliferative activity against human HCT116 cells after 72 hrs by MTT assay; assay type: functional, cell-based
# How it was run: (§1)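 Cells from ATCC grown in DMEM or RPMI-1640 with 5% FCS, 2 mM L-glutamine, and penicillin/streptomycin at 37 °C, 5% CO2. 5 × 10³ log-phase cells per well were exposed to serial dilutions (from 10 mM DMSO stocks; 0.1% DMSO vehicle control), each dose in duplicate, for 72 h. MTT was added for 2 h and absorbance read at 540 nm. IC50 is the 50% viability inhibition versus vehicle. Mean ± SD of 4–5 independent experiments.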
# K562 = experiment: Antiproliferative activity against human K562 cells after 72 hrs by MTT assay; assay type: functional, cell-based; how it was run: as §1
# B16 [1] = experiment: Antitumor activity against mouse B16 cells xenografted in B6D2F1 mouse assessed as tumor growth inhibition at 2 mg/kg, iv administered on days 1,4,7,10,13,16,19 and 22 measured 28 days post tumor challenge; assay type: functional; details: B16, 672 h, read-out: GI
# How it was run: (§2)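 B6D2F1 mice, 10 per group, received 10⁶ B16 melanoma cells s.c. into the right flank on day 0. Compound diluted in saline was given iv on days 1, 4, 7, 10, 13 (5 injections) or days 1–22 every third day (8 injections). Controls were left untreated, and mice were sacrificed by day 28. ITG% = (Mc−Mt)/Mc × 100, using calculated tumor weight (a×b×c)/2.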
# P388 [2] = experiment: Antitumor activity against mouse P388 cells xenografted in B6D2F1 mouse assessed as increase in lifespan at 1 mg/kg, ip administered daily for 5 days relative to untreated control; assay type: functional; details: route intraperitoneal
# How it was run: (§3)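 Each group of 10 B6D2F1 mice received 10^6 P388 lymphoma cells ip on day 0. Drug was dissolved in 0.1% DMSO, diluted with saline and given once daily for 5 days; controls were untreated. ILS (%) = (Dt−Dc)/Dc × 100, where Dt and Dc are mean survival times in days for treated and control groups.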
# P388 [3] = experiment: Antitumor activity against mouse P388 cells xenografted in B6D2F1 mouse assessed as increase in lifespan at 2 mg/kg, ip administered daily for 5 days relative to untreated control; assay type: functional; details: route intraperitoneal; how it was run: as §3
# B16 [4] = experiment: Antitumor activity against mouse B16 cells xenografted in B6D2F1 mouse assessed as tumor growth inhibition at 2 mg/kg, iv administered on days 1,4,7,10 and 13 measured 28 days post tumor challenge; assay type: functional; details: B16, 672 h, read-out: GI; how it was run: as §2
# [5] = Toxicity in mouse P388 cells xenografted B6D2F1 mouse assessed as mortality at 4 mg/kg, ip administered daily for 5 days; assay type: organism-based; design: dose 4 mg/kg, route intraperitoneal; details: in vivo, read-out: Activity
# How it was run: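 B6D2F1 mice, 10 per group, were inoculated ip with 10^6 P388 cells on day 0. Drug in 0.1% DMSO, diluted in saline, was given daily for 5 days. Physical condition, body weight, behaviour, nutrition and hair cover were monitored daily. Mortality was scored as drug-related toxicity deaths.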
# Nucleic Acid [6] = experiment: Binding affinity to Salmon sperm DNA at 1.34 uM by Scatchard plot analysis; assay type: nucleic-acid assay; details: Salmonidae
# Nucleic Acid [7] = experiment: Binding affinity to Salmon sperm DNA assessed as increase in fluorescence at 1.34 uM by spectrophotometry; details: Salmonidae
# Nucleic Acid [8] = experiment: Binding affinity to Salmon sperm DNA assessed as increase in fluorescence at 1.34 uM by spectrophotometry; assay type: nucleic-acid assay; details: Salmonidae
Compound,IC50 (HCT-116),IC50 (K562),other results
CO[C@H]1[C@H](O)C[C@@H](O[C@@H]2C[C@H](Oc3cc(O)c4c(O)c5c(cc4c3)C[C@@H]([C@H](OC)C(N)=O)[C@H](O[C@H]3C[C@H](O[C@H]4C[C@H](O[C@H]6C[C@@](C)(O)[C@@H](OC(=O)C(C)C)[C@H](C)O6)[C@H](O)[C@@H](C)O4)[C@H](O)[C@@H](C)O3)C5=O)O[C@H](C)[C@H]2OC(C)=O)O[C@@H]1C,100 nM,–,–
CO[C@H]1[C@H](O)C[C@@H](O[C@@H]2C[C@H](Oc3cc(O)c4c(O)c5c(cc4c3)C[C@@H]([C@H](OC)C(=O)NCCN(C)C)[C@H](O[C@H]3C[C@H](O[C@H]4C[C@H](O[C@H]6C[C@@](C)(O)[C@@H](OC(=O)C(C)C)[C@H](C)O6)[C@H](O)[C@@H](C)O4)[C@H](O)[C@@H](C)O3)C5=O)O[C@H](C)[C@H]2OC(C)=O)O[C@@H]1C,20 nM,47 nM,–
CO[C@H]1[C@H](O)C[C@@H](O[C@@H]2C[C@H](Oc3cc(O)c4c(O)c5c(cc4c3)C[C@@H]([C@H](OC)C(=O)N[C@@H]3[C@@H](O)[C@@H](O)[C@@H](CO)O[C@H]3O)[C@H](O[C@H]3C[C@H](O[C@H]4C[C@H](O[C@H]6C[C@@](C)(O)[C@@H](OC(=O)C(C)C)[C@H](C)O6)[C@H](O)[C@@H](C)O4)[C@H](O)[C@@H](C)O3)C5=O)O[C@H](C)[C@H]2OC(C)=O)O[C@@H]1C,> 12500 nM,2390 nM,–
CO[C@H]1[C@H](O)C[C@@H](O[C@@H]2C[C@H](Oc3cc(O)c4c(O)c5c(cc4c3)C[C@@H]([C@H](OC)C(=O)[C@@H](O)[C@@H](C)O)[C@H](O[C@H]3C[C@H](O[C@H]4C[C@H](O[C@H]6C[C@@](C)(O)[C@@H](OC(=O)C(C)C)[C@H](C)O6)[C@H](O)[C@@H](C)O4)[C@H](O)[C@@H](C)O3)C5=O)O[C@H](C)[C@H]2OC(C)=O)O[C@@H]1C [OLIVOMYCIN A],20 nM,50 nM,inhibition in vivo at 2 mg/kg (B16 [1]): 45%; Activity (P388 [2]): 24%; Activity (P388 [3]): 35%; inhibition in vivo at 2 mg/kg (B16 [4]): 48%; mortality at 120 h [5]: 87%
CO[C@H]1[C@H](O)C[C@@H](O[C@@H]2C[C@H](Oc3cc(O)c4c(O)c5c(cc4c3)C[C@@H]([C@H](OC)C(=O)O)[C@H](O[C@H]3C[C@H](O[C@H]4C[C@H](O[C@H]6C[C@@](C)(O)[C@@H](OC(=O)C(C)C)[C@H](C)O6)[C@H](O)[C@@H](C)O4)[C@H](O)[C@@H](C)O3)C5=O)O[C@H](C)[C@H]2OC(C)=O)O[C@@H]1C [OLIVOMYCIN SA],2000 nM,2200 nM,K (Nucleic Acid [6]): 2.1 ×10⁴ /M; Activity (Nucleic Acid [7]): Dose-dependent effect; Activity (Nucleic Acid [8]): Dose-dependent effect
CO[C@H]1[C@H](O)C[C@@H](O[C@@H]2C[C@H](Oc3cc(O)c4c(O)c5c(cc4c3)C[C@@H]([C@H](OC)C(=O)NCCCO)[C@H](O[C@H]3C[C@H](O[C@H]4C[C@H](O[C@H]6C[C@@](C)(O)[C@@H](OC(=O)C(C)C)[C@H](C)O6)[C@H](O)[C@@H](C)O4)[C@H](O)[C@@H](C)O3)C5=O)O[C@H](C)[C@H]2OC(C)=O)O[C@@H]1C,156 nM,–,–
CO[C@H]1[C@H](O)C[C@@H](O[C@@H]2C[C@H](Oc3cc(O)c4c(O)c5c(cc4c3)C[C@@H]([C@H](OC)C(=O)NCc3ccc(F)cc3)[C@H](O[C@H]3C[C@H](O[C@H]4C[C@H](O[C@H]6C[C@@](C)(O)[C@@H](OC(=O)C(C)C)[C@H](C)O6)[C@H](O)[C@@H](C)O4)[C@H](O)[C@@H](C)O3)C5=O)O[C@H](C)[C@H]2OC(C)=O)O[C@@H]1C,278 nM,148 nM,–
CO[C@H]1[C@H](O)C[C@@H](O[C@@H]2C[C@H](Oc3cc(O)c4c(O)c5c(cc4c3)C[C@@H]([C@H](OC)C(=O)NC3C4CC6CC(C4)CC3C6)[C@H](O[C@H]3C[C@H](O[C@H]4C[C@H](O[C@H]6C[C@@](C)(O)[C@@H](OC(=O)C(C)C)[C@H](C)O6)[C@H](O)[C@@H](C)O4)[C@H](O)[C@@H](C)O3)C5=O)O[C@H](C)[C@H]2OC(C)=O)O[C@@H]1C (some centres undefined),180 nM,–,–
CNC(=O)[C@@H](OC)[C@@H]1Cc2cc3cc(O[C@H]4C[C@@H](O[C@@H]5C[C@@H](O)[C@H](OC)[C@@H](C)O5)[C@H](OC(C)=O)[C@@H](C)O4)cc(O)c3c(O)c2C(=O)[C@H]1O[C@H]1C[C@H](O[C@H]2C[C@H](O[C@H]3C[C@@](C)(O)[C@@H](OC(=O)C(C)C)[C@H](C)O3)[C@H](O)[C@@H](C)O2)[C@H](O)[C@@H](C)O1,120 nM,–,–
COC(=O)[C@H](C)NC(=O)[C@@H](OC)[C@@H]1Cc2cc3cc(O[C@H]4C[C@@H](O[C@@H]5C[C@@H](O)[C@H](OC)[C@@H](C)O5)[C@H](OC(C)=O)[C@@H](C)O4)cc(O)c3c(O)c2C(=O)[C@H]1O[C@H]1C[C@H](O[C@H]2C[C@H](O[C@H]3C[C@@](C)(O)[C@@H](OC(=O)C(C)C)[C@H](C)O3)[C@H](O)[C@@H](C)O2)[C@H](O)[C@@H](C)O1,20 nM,63 nM,–
